TRPC4 agonist: TRPC4 (mouse) channel activation. HEK293 TRPC4beta/mu-opioid, Fluo4 calcium fluorescence; hits give high values. B-score at 10 µM. hit rate 0.49% among 310,000. AID 2237;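 active = B-score above 5 SD of library B-scores, and initial fluorescence ratio not above library mean plus 5 SD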;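 note: positive B-score marks a calcium rise read as TRPC4 activation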
Target sequence (Q9QUQ5 whole entry, looked up): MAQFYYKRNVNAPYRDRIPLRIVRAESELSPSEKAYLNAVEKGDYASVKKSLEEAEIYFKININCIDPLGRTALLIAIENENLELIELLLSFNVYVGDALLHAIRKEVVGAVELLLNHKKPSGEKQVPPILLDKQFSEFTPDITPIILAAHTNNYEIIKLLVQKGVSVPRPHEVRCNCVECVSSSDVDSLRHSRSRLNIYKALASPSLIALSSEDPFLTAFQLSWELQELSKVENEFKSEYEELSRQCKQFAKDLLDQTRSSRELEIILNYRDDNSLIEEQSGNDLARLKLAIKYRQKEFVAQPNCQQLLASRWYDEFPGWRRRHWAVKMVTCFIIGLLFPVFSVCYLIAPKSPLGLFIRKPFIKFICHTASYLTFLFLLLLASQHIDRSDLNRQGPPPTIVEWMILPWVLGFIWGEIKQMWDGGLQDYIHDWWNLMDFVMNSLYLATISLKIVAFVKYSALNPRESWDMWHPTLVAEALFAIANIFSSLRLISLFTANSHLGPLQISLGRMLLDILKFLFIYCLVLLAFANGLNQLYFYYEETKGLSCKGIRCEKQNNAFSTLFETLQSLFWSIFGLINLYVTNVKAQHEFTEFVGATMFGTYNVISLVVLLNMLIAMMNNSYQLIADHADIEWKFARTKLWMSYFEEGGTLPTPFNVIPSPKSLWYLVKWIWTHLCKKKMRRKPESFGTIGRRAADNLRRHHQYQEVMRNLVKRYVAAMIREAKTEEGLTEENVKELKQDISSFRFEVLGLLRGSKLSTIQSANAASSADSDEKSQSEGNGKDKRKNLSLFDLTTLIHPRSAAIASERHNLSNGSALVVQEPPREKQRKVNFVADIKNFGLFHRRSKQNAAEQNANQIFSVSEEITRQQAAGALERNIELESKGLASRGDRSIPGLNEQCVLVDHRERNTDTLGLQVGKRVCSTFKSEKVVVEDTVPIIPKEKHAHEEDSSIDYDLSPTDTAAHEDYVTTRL
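system = HEK293 cells stably co-expressing mouse TRPC4beta and mu-opioid receptor | schedule = Fluo4 dye loading 45 min at room temperature, 110 s recording | measure = B-scored integrated calcium fluorescence ratio | signal = Fluo4 calcium-sensitive dye fluorescence, kinetic, 1 Hz baseline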
TRPC6 inh: inhibitors of mouse TRPC6 channel. B-score at 10 µM. Q61143. AID 2553. HEK293-TRPC6, membrane potential dye, ACh-evoked depolarization; hits give low values. hit rate 1.1% among 310,000;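 active = B-score under library mean minus 3 SD, initial fluorescence not abnormally high, positive integrated signal ratio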;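 note: B-score derived from integrated fluorescence ratio over the kinetic read; more negative B-score means stronger inhibition of depolarization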
TRPC6 activator: activates the mouse TRPC6 cation channel; Q61143; HEK293-TRPC6 membrane potential dye fluorescence; hits give high values; B-score at 10 µM; hit rate 0.13% among 310,000;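 active = B-score of the integrated fluorescence ratio above library mean plus 3 SD, and starting fluorescence ratio within library mean plus 5 SD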;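 note: higher score means more depolarization so channel activation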
TRPC4 potent: allosteric potentiators of mouse TRPC4 channel | HEK293 TRPC4beta/mu-opioid, DAMGO EC20, Fluo-4 Ca2+ flux; hits give high values | B-score at 10 µM | hit rate 0.42% among 310,000 | AID 2227;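 active = B-score of calcium response area above 5 SD of library B-scores, with initial fluorescence ratio within 5 SD of library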;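 note: B-score of integrated fluorescence ratio over time as area under calcium response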
DSG3 Ab inh: human desmoglein-3 autoantibody binding inhibition; P32926; DSG3-coupled beads, scFv-anti-DSG3-GFP binding, flow cytometry; hits give low values; binding (percent of control), % at 10 µM; hit rate 0.48% among 310,000; AID 588358;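 active = binding more than 3 SD below its plate's average and above zero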;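 note: hits lower antibody fragment binding to DSG3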
TRPC4 block: TRPC4 (mouse) channel inhibition; hit rate 0.39% among 300,000; B-score at 10 µM; HEK293 TRPC4beta/mu-opioid, DAMGO-evoked Fluo4 calcium flux; hits give low values;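 active = B-score over 3 SD under the library average, no early fluorescence shift, positive overall ratio signal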
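Assay system – HEK293 line stably carrying TRPC4beta and mu-opioid receptor · Doses – single dose · Detection – Fluo4 calcium-dye fluorescence, kinetic read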
TRPC4 sel inh 2: second selectivity test of TRPC6 inhibitors: effect on mouse TRPC4. shares compounds with TRPC6 inh. HEK293 TRPC4/MOR, membrane potential dye fluorescence; channel activated by saturating DAMGO dose. inhibition, % at 10 µM. hit rate 42% among 920. AID 2776;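 active = compounds whose fluorescence signal differed from control wells by over 3 SD, either direction, in both duplicate plates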
TRPC4 spec: tests whether TRPC6 inhibitors also affect mouse TRPC4; shares compounds with TRPC6 inh; HEK293 TRPC4/mu-opioid, membrane potential fluorescence; activity change, negative = inhibition, % at 10 µM; hit rate 61% among 920; AID 2777;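 active = rise or fall in signal beyond 3 SD of buffer-only wells in both replicate plates, either sign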;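 note: integrated kinetic ratio of fluorescence range over baseline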
HEK293 MPD ctr 2-1: second counter-screen for TRPC6 inhibitors: parental HEK293 cells; shares compounds with TRPC6 inh; parental HEK293 membrane potential dye fluorescence; maximal acetylcholine challenge after compound addition; signal change vs control, % at 10 µM; hit rate 31% among 920; AID 2779;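 active = membrane potential signal moving either way by over 3 SD of the maximum-effect control, in both duplicate plates, meaning non-specific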
HEK293 MPD ctr-1: counter-screen for TRPC6 inhibitors: effect in parental HEK293 cells. membrane potential signal change, % at 10 µM. hit rate 60% among 920. shares compounds with TRPC6 inh. parental HEK293 membrane potential dye fluorescence;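 active = membrane potential signal shifting up or down by more than 3 SD of buffer-only wells, on both duplicate plates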
HEK293 MPD ctr-2: checks TRPC6 modulator effects in parental HEK293 cells. shares compounds with TRPC6 inh. membrane potential dye fluorescence. membrane potential signal change, % at 10 µM. hit rate 51% among 2,400. AID 488924;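 active = membrane potential signal moves up or down beyond 5 SD from buffer-only wells, on both duplicate plates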
HEK293 MPD ctr 2-2: second counter-screen for TRPC6 modulators: effect in parental HEK293 cells; shares compounds with TRPC6 inh; inhibition, % at 10 µM; membrane potential dye fluorescence; after compound, maximal acetylcholine stimulation; hit rate 14% among 2,400; AID 488926;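 active = membrane potential signal drops by more than 5 SD from the mean control signal, in both duplicate plates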;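 note: plate controls were acetylcholine ECmax control wells for no effect and buffer only wells for full effect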
TRPC4 ctr mod: selectivity of TRPC6 modulators against mouse TRPC4; shares compounds with TRPC6 inh; HEK293 TRPC4/mu-opioid, membrane potential fluorescence; percent change from control (negative = decrease, positive = increase), % at 10 µM; hit rate 69% among 2,400; AID 488927;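 active = membrane potential signal moved up or down beyond 5 SD of buffer control wells, in both duplicate plates, actives on both sides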;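 note: plate controls were assay buffer wells for no effect and DAMGO maximal-effect wells for full effect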
TRPC4 ctr inh 2: second check of whether TRPC6 modulators also affect mouse TRPC4. inhibition, % at 10 µM. HEK293 TRPC4/mu-opioid, membrane potential dye fluorescence; stimulated with maximal-effect DAMGO. hit rate 55% among 2,400. AID 488928. shares compounds with TRPC6 inh;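 active = drop in membrane potential signal beyond 5 SD of the control wells in both duplicate plates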;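 note: TRPC4 counter screen for TRPC6 hits run under conditions tuned for TRPC6 not TRPC4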
TRPC6 block conf: mouse TRPC6 inhibitor confirmation | shares compounds with TRPC6 inh | HEK293-TRPC6, membrane potential dye, ACh-evoked depolarization | inhibition, % at 10 µM | hit rate 43% among 3,300 | AID 488960;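 active = fluorescence ratio falls more than 5 SD below the full-stimulation control mean, in both duplicate runs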;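 note: integrated fluorescence ratio of peak minus minimum over baseline after agonist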
TRPC6 act conf: confirmation of mouse TRPC6 activators; activation, % at 10 µM; hit rate 11% among 2,800; shares compounds with TRPC6 inh; HEK293-TRPC6 membrane potential dye fluorescence, FDSS;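 active = ratio signal rise beyond 5 SD above unstimulated control wells' mean, seen in both duplicate runs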;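 note: plate controls were buffer EC0 wells for no effect and acetylcholine ECmax response for full effect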
* marks the source's active call; other numbers are inactive results; i = inactive; · = no result shown. Most compounds without a hit are left out; they make up all but 2.5% or so of the library.

SMILES | TRPC4 agonist | TRPC6 inh | TRPC6 activator | TRPC4 potent | DSG3 Ab inh | TRPC4 block | TRPC4 sel inh 2 | TRPC4 spec | HEK293 MPD ctr 2-1 | HEK293 MPD ctr-1 | TRPC6 block conf | TRPC6 act conf | others
NCCCCCc1nnc(SCc2cccc(Cl)c2)o1 | i | -6.79* | i | i | 98.9 | i | i | -0.3%* | i | 0.8%* | i | i
Cn1c(=O)c(=O)n(C)c2cc(N3CCCCC3)c(NS(=O)(=O)c3ccc([N+](=O)[O-])cc3)cc21 | i | i | i | i | 82.8 | i | · | · | · | · | · | ·
Cc1cc(SCc2cccc([N+](=O)[O-])c2)nc(=O)[nH]1 | i | i | i | i | 104.3 | i | · | · | · | · | · | ·
CCOC(=O)c1ccccc1NC(=O)COC(=O)C1CCCC1 | i | -8.1* | 14.1* | i | 104.8 | i | · | · | · | · | 57.5%* | 118.0%* | HEK293 MPD ctr-2=137.0%*;HEK293 MPD ctr 2-2=i;TRPC4 ctr mod=32.5%*;TRPC4 ctr inh 2=i
COc1ccccc1CN1CCN(C(CC(C)C)c2nnnn2Cc2cccs2)CC1 (configuration not stated) | i | -7.21* | i | i | 94.3 | i | 9.5%* | 47.4%* | 231.0%* | 18.1%* | i | ·
CC(C)Oc1cccc(C(=O)NC(=S)Nc2ccc(N3CCN(C)CC3)cc2)c1 | i | -6.3* | i | 16* | · | i | · | · | · | · | 42.5%* | i | HEK293 MPD ctr-2=i;HEK293 MPD ctr 2-2=i;TRPC4 ctr mod=i;TRPC4 ctr inh 2=61.5%*
CCOc1ccc2nc(NC(=O)CSc3nc4c(c(=O)n(C)c(=O)n4C)n3C(C)C)sc2c1 | i | i | i | i | 103.1 | i | · | · | · | · | · | ·
Cc1cccc(OCC(O)Cn2c(=N)n(Cc3ccccc3)c3ccccc32)c1 (configuration not stated) | 55* | -5.67* | i | i | 106.9 | i | · | · | · | · | 49.5%* | · | HEK293 MPD ctr-2=145.0%*;HEK293 MPD ctr 2-2=i;TRPC4 ctr mod=68.0%*;TRPC4 ctr inh 2=111.5%*
Cc1ccccc1-n1nc(C(=O)c2cccs2)cc(-c2nc3ccccc3[nH]2)c1=N | i | -11.3* | i | i | · | i | 66.0%* | -9.6%* | i | i | i | i
CCOc1ccc(N(CC(=O)Nc2cc(C)ccc2C)S(=O)(=O)c2c(C)[nH]c(=O)[nH]c2=O)cc1 | i | i | i | i | 89.8 | i | · | · | · | · | · | ·
COc1ccc(S(=O)(=O)N2CCN(C(=O)c3ccc4ccccc4n3)CC2)cc1 | · | · | · | · | 100.0 | · | · | · | · | · | · | ·
CC(C)(C)c1ccc(C(=O)c2c[nH]c(C(=O)NCCc3ccccn3)c2)cc1 | i | i | i | i | 120.2 | i | · | · | · | · | · | ·
Cn1c(C(=O)NCCN2CCOCC2)cc2c(=O)n(C)c3ccccc3c21 | i | i | i | i | 110.3 | i | · | · | · | · | · | ·
CN1CCc2cc3c(c4c2[C@H]1[C@H](O)c1ccccc1-4)OCO3 | i | -5.09* | i | i | 102.7 | i | · | · | · | · | i | i | HEK293 MPD ctr-2=i;HEK293 MPD ctr 2-2=i;TRPC4 ctr mod=-23.5%*;TRPC4 ctr inh 2=47.5%*
O=C(CC1CCCCC1)NCc1ccccc1Cl | i | i | i | i | 114.7 | i | · | · | · | · | · | ·
C[N+]1(CCCOC(=O)C2(c3ccccc3)CCCC2)CCOCC1 | i | -5.39* | i | i | 184.7 | i | · | · | · | · | i | i | HEK293 MPD ctr-2=i;HEK293 MPD ctr 2-2=i;TRPC4 ctr mod=i;TRPC4 ctr inh 2=i
Cc1ccc2nc3c(cc(C(=O)NCC4CCCO4)c(=N)n3C3CCCC3)c(=O)n2c1 (configuration not stated) | i | i | i | i | 93.3 | i | · | · | · | · | · | ·
COC(=O)c1ccc(CSc2nnc(NC(=O)C3CC(=O)N(c4ccc5c(c4)OCCO5)C3)s2)cc1 (configuration not stated) | i | i | i | i | 109.1 | i | · | · | · | · | · | ·
COc1cccc(CNC(=O)CCC2CCCN(C3CCOCC3)C2)c1 (configuration not stated) | i | i | i | i | 100.2 | i | · | · | · | · | · | ·
O=S(=O)(NCc1ccccc1)c1ccc(Cl)cc1 | i | i | i | i | 102.8 | i | · | · | · | · | · | ·
CCOc1ccc(N2C=Nc3ccc(OCC)cc3C2)cc1 | i | -5.65* | i | i | 102.2 | i | · | · | · | · | i | i | HEK293 MPD ctr-2=-82.0%*;HEK293 MPD ctr 2-2=i;TRPC4 ctr mod=-18.5%*;TRPC4 ctr inh 2=34.0%*
COc1ccccc1C(=O)NC1CCCc2ccccc21 (configuration not stated) | i | i | i | i | · | i | · | · | · | · | · | ·
O=[N+]([O-])c1ccc(/C=N/Nc2nc(N3CCCCC3)nc(N3CCCCC3)n2)cc1 | i | -5.95* | i | i | 96.8 | i | · | · | · | · | i | i | HEK293 MPD ctr-2=i;HEK293 MPD ctr 2-2=i;TRPC4 ctr mod=i;TRPC4 ctr inh 2=i
Clc1ccc2c(c1)C(N1CCNCC1)Cc1ccccc1S2 (configuration not stated) | i | -5.44* | i | i | 107.3 | i | · | · | · | · | 64.0%* | i | HEK293 MPD ctr-2=i;HEK293 MPD ctr 2-2=i;TRPC4 ctr mod=i;TRPC4 ctr inh 2=74.0%*
Cc1ccc(NC(=S)N2CCCC(O)C2)cc1 (configuration not stated) | i | i | i | i | 100.9 | i | · | · | · | · | · | ·
C/C(=N\Nc1nc2ccccc2[nH]1)c1ccc2c(c1)OCCO2 | i | -7.24* | i | i | 105.0 | i | 41.0%* | -23.8%* | i | -263.0%* | 67.0%* | i
O=C(CNCCC1=CCCCC1)Nc1ccc(N2CCCCCC2)cc1 | i | -7.23* | i | i | 108.5 | i | 70.0%* | -11.9%* | i | -152.0%* | i | i
CC1CCN(CC(=O)Nc2ccc(N3CCCCCC3)cc2)CC1 | i | -5.37* | i | i | 103.2 | i | · | · | · | · | i | i | HEK293 MPD ctr-2=i;HEK293 MPD ctr 2-2=i;TRPC4 ctr mod=-17.0%*;TRPC4 ctr inh 2=38.5%*

Screening data: PubChem BioAssay, several laboratories
